1 molecule from ChEMBL document CHEMBL3872208, “Synthesis and pharmacological characterization of novel N-(trans-4-(2-(4-(benzo[d]isothiazol-3-yl)piperazin-1-yl)ethyl)cyclohexyl)amides as potential multireceptor atypical antipsychotics” (Eur J Med Chem, 2016) can be followed below.

The term Ki denotes the dissociation constant of the complex between target and ligand, obtained from inhibition or displacement. As a reminder, the IC50 is the midpoint of a concentration-inhibition curve. In general, inhibition refers to the drop in the measured response relative to a control, in per cent. In general, Cmax refers to the highest concentration seen after dosing. Broadly, the AUC(0-t) is the area under the concentration-time curve up to a stated or last time point. The low end stands for less exposure, the high end for more exposure. In general, bioavailability refers to dose-corrected exposure relative to a reference, in per cent. Read a low bioavailability as little systemic uptake. Broadly, the EC50 is the concentration needed to bring the measured effect to its halfway point. Low values mean a more potent agent, high ones a less potent agent. One may read the Tmax as the time from dosing to the highest level. The term half-life denotes how long it takes for the measured level to halve.

Data set [1] addresses T1, D(3) dopamine receptor (Homo sapiens, UniProt P35462). Kind of data set: Displacement of [3H]methyl-spiperone from recombinant human D3 receptor expressed in CHO cell membranes after 60 mins by scintillation counting method. A general note: Displacement assays read how much labelled ligand stays bound in the presence of the test substance.
For data set [2], the target named is T2, 5-hydroxytryptamine receptor 2A (Homo sapiens, UniProt P28223). Kind of data set: Antagonistic activity at 5-HT2A receptor (unknown origin) expressed in CHOK1 cells co-expressing G-alpha 15 assessed as inhibition of serotonin-induced calcium flux by Fluo-4 based FLIPR assay. The format is functional, cell-based, CHO-K1. (Calcium assays in cells follow changes in intracellular calcium, usually with a dye or a luminescent sensor.)
T2 sequence (P28223 whole entry): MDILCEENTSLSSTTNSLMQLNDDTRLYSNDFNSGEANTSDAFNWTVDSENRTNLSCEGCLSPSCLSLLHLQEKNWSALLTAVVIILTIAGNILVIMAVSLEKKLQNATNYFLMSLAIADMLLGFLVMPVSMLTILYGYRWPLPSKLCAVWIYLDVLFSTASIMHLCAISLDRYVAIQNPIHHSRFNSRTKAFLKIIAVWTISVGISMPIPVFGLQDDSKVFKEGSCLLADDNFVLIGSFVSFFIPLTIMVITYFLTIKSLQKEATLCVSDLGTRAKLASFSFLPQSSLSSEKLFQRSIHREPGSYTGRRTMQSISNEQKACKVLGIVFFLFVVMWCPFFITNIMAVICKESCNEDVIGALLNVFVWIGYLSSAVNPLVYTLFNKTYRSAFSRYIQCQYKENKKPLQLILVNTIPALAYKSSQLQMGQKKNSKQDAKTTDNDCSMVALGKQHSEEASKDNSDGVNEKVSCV

Data set [3] addresses T3, Muscarinic acetylcholine receptor M1 (Homo sapiens, UniProt P11229).
T3 sequence (P11229 whole entry): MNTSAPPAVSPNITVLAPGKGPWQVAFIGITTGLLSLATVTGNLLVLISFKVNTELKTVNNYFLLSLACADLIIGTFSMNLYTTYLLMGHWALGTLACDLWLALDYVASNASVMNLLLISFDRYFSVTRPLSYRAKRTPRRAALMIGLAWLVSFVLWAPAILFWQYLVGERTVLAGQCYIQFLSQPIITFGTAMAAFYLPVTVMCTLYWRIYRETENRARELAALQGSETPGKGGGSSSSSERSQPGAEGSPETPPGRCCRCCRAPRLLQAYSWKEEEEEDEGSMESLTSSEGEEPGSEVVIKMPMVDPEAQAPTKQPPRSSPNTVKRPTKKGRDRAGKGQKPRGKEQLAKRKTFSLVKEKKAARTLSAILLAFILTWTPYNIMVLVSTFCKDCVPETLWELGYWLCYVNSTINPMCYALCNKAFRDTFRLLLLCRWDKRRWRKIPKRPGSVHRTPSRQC
Kind of data set: Displacement of [3H]pirenzepine from recombinant human M1 receptor expressed in CHO cell membranes at 1 uM after 60 mins by scintillation counting method relative to control. The conditions noted are these: CHO cell membranes expressing recombinant human M1 receptor, probe [3H]pirenzepine. Put shortly:
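Nonspecific binding defined with […]. Filtered on PEI-soaked GF/B and scintillation counted. Expressed as percent inhibition of control specific binding at a single test concentration.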

The nature of data set [4]: Cmax in Sprague-Dawley rat brain at 0.5 mg/kg, iv administered as single dose by LC-MS/MS analysis. Type of data set: ADME, organism-based. Also noted: dose 0.5 mg/kg, route intravenous. An outline of the steps:
(§1)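 Male SD rats, single dose: 0.5 mg/kg i.v. or 2.0 mg/kg p.o. Vehicle is 5% DMSO, 10% Solutol HS 15 and 85% PBS. Heparinized blood is sampled at 5, 15 and 30 min and at 1, 2, 4, 8 and 24 h after dosing. Plasma is reported in ng/mL and brain in ng/g. F is derived from the p.o. and i.v. arms.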

Data set [5] deals with Voltage-gated inwardly rectifying potassium channel KCNH2 (Homo sapiens, UniProt Q12809).
Chain of Voltage-gated inwardly rectifying potassium channel KCNH2 (Q12809 whole entry): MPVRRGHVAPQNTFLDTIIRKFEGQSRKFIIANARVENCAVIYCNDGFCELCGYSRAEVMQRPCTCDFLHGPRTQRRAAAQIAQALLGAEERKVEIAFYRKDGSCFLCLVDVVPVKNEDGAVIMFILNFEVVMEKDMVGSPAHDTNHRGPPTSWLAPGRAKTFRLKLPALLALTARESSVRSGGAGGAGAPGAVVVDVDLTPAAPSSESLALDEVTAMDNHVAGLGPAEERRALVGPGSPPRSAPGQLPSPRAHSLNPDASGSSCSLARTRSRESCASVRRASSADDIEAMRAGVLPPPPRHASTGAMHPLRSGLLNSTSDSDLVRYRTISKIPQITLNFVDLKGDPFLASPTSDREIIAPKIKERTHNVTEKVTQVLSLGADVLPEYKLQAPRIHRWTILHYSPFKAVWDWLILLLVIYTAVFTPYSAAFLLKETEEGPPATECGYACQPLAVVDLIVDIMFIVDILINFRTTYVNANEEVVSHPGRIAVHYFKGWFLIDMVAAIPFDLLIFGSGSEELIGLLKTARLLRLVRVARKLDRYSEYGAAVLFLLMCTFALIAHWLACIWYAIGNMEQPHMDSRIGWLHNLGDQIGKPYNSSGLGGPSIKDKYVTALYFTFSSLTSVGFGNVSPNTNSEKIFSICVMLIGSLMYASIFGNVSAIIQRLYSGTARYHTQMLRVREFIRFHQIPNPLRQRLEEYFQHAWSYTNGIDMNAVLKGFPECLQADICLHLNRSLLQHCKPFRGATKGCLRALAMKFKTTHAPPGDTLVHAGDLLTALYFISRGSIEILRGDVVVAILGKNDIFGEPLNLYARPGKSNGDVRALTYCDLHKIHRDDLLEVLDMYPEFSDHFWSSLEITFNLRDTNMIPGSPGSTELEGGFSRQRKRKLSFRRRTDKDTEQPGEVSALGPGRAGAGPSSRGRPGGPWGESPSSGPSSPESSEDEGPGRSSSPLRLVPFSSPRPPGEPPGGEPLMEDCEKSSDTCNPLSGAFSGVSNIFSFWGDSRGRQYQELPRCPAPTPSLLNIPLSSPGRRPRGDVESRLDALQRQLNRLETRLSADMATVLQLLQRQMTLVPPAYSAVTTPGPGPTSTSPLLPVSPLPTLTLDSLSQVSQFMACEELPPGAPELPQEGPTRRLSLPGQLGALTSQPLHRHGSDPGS
Data set [6] in a line: AUC (0 to t) in Sprague-Dawley rat brain at 2 mg/kg, po administered as single dose by LC-MS/MS analysis. Type of data set: ADME, organism-based. An outline of the steps:
as §1

Data set [7] has as its target T4, 5-hydroxytryptamine receptor 1A (Homo sapiens) (UniProt P08908).
T4 sequence (whole entry): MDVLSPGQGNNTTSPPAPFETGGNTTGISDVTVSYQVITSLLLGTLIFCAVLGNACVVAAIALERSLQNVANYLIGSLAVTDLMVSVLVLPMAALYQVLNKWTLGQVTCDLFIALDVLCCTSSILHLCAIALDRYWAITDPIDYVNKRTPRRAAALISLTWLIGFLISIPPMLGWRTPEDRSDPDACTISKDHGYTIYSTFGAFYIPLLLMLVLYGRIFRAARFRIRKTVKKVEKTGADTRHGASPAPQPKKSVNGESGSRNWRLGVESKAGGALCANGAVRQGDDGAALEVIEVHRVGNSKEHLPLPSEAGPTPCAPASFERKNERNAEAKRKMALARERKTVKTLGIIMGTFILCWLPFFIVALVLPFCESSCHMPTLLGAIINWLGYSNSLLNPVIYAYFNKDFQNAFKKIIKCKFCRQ
The settings on record: CHO-K1, 10 uM.

The nature of data set [8]: Oral bioavailability in Sprague-Dawley rat brain at 2 mg/kg administered as single dose by LC-MS/MS analysis. The format is ADME, organism-based. An outline of the steps:
as §1

In data set [9] the target is T1, D(3) dopamine receptor. Kind of data set: Agonist activity at D3 receptor (unknown origin) expressed in cell membranes after 40 mins by [35S]GTPgammaS binding assay. Type of data set: functional. Background: GTPγS is a poorly hydrolysed GTP analogue; its binding reports G protein activation.
A short description of data set [10]: Cmax in Sprague-Dawley rat plasma at 2.0 mg/kg, po administered as single dose by LC-MS/MS analysis. The format is ADME, organism-based. Set-up: dose 2 mg/kg, route oral. An outline of the steps: as §1
In data set [11] the target is T5, 5-hydroxytryptamine receptor 1A (Homo sapiens, UniProt P08908).
T5 sequence (P08908 whole entry): T4 sequence (whole entry)
Kind of data set: Agonist activity at 5-HT1A receptor (unknown origin) expressed in CHOK1 cells co-expressing G-alpha 15 by Fluo-4 dye based FLIPR assay. Type of data set: cell-based, CHO-K1.

Data set [12] concerns Rattus norvegicus. Kind of data set: Reversal of PCP-induced hyperlocomotion activity in ip dosed Sprague-Dawley rat pretreated for 10 mins followed by PCP challenge measured after […]. Type of data set: functional, organism-based.
In data set [13] the target is D(2) dopamine receptor (Homo sapiens, UniProt P14416). Kind of data set: Antagonistic activity at D2 receptor (unknown origin) expressed in CHOK1 cells co-expressing G-alpha 15 assessed as inhibition of dopamine-induced calcium flux by fluo-4 dye based FLIPR assay. The format is functional, cell-based, CHO-K1.
Chain of D(2) dopamine receptor (P14416 whole entry): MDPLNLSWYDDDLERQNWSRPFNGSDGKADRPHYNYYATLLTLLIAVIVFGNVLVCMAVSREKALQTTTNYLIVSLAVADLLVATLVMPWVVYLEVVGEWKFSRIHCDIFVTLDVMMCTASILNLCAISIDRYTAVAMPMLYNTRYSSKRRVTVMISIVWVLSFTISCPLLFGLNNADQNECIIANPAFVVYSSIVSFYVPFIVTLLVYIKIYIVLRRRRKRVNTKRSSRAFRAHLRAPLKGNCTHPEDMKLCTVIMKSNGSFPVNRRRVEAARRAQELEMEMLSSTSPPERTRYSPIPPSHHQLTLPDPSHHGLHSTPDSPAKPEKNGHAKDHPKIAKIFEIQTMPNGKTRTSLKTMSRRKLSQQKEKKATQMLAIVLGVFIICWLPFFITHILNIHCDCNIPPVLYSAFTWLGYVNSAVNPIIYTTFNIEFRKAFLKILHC
The target in data set [14] is T5, 5-hydroxytryptamine receptor 1A. Kind of data set: Displacement of [3H]8-OH-DPAT from recombinant human 5-HT1A receptor expressed in HEK293 cell membranes after 60 mins by scintillation counting method.
Data set [15] is described as follows: Tmax in Sprague-Dawley rat plasma at 2 mg/kg, po administered as single dose by LC-MS/MS analysis. Type of data set: ADME, organism-based. Put shortly: as §1
The target of data set [16] is T2, 5-hydroxytryptamine receptor 2A. Kind of data set: Displacement of [3H]ketanserin from recombinant human 5-HT2A receptor expressed in HEK293 cell membranes after 60 mins by scintillation counting method.
The nature of data set [17]: Half life in Sprague-Dawley rat brain at 2 mg/kg, po administered as single dose by LC-MS/MS analysis. The format is ADME, organism-based. An outline of the steps: as §1
For data set [18], the target named is T5, 5-hydroxytryptamine receptor 1A. Kind of data set: Antagonistic activity at 5-HT1A receptor (unknown origin) expressed in CHOK1 cells co-expressing G-alpha 15 assessed as inhibition of serotonin-induced calcium flux by Fluo-4 based FLIPR assay. The format is functional, cell-based, CHO-K1.

A value given as a limit tells only on which side of the number the result lay.

T1 sequence (P35462 whole entry): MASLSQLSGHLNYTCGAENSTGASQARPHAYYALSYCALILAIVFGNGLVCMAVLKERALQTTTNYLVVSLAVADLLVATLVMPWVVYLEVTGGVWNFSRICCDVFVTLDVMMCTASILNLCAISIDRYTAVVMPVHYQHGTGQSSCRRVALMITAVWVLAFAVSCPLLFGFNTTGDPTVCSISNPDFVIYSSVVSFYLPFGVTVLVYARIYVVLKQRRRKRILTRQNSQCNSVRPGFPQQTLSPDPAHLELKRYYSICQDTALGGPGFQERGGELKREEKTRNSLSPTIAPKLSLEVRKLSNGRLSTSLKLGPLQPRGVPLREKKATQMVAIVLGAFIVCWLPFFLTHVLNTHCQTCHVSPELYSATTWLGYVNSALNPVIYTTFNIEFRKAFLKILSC

As to `O=C(N[C@H]1CC[C@H](CCN2CCN(c3nsc4ccccc34)CC2)CC1)c1ccco1`, the figures for the Ki in data set [1], in [14] and in data set [16] were 0.00013 µM, 0.0013 µM and 0.00023 µM, respectively. Also, the concentration for half-maximal inhibition (IC50) in data set [2] was determined as 0.0318 µM; in [5], 2.11 µM; in [13], 0.0614 µM; in [18], 0.0461 µM. Besides, the inhibition at 1 h, 1 µM in data set [3] was 50.6%. Further, the figures for the maximum concentration (Cmax) in data set [4] and in data set [10] were 259 ng/mL and 18.4 ng/mL, respectively. In data set [6], this molecule yielded an AUC(0-t) of 884 ng·h/mL. The inhibition in data set [7] was 115%. In addition, the bioavailability in [8] came to 20.7%. In addition, the EC50 in [9] and in [11] was greater than 10 µM throughout. The Activity result in [12] is “Dose-dependent effect”. The time to peak (Tmax) in [15] was 0.5 h. Besides, the half-life in data set [17] is 16.3 h.
